Active and inactive are the calls of the source. The rule behind the calls is not given here.

Data set [1] in a line: Inhibition of XBP1 mRNA splicing (unknown origin) expressed in mouse B16-F10-XBP1-DBD-luc cells incubated for 8 hrs by luciferase reporter gene assay. Format: cell-based.
Data set [2] has as its target T1, Tyrosine-protein phosphatase non-receptor type 1 (Homo sapiens) (UniProt P18031).
T1 sequence (whole entry): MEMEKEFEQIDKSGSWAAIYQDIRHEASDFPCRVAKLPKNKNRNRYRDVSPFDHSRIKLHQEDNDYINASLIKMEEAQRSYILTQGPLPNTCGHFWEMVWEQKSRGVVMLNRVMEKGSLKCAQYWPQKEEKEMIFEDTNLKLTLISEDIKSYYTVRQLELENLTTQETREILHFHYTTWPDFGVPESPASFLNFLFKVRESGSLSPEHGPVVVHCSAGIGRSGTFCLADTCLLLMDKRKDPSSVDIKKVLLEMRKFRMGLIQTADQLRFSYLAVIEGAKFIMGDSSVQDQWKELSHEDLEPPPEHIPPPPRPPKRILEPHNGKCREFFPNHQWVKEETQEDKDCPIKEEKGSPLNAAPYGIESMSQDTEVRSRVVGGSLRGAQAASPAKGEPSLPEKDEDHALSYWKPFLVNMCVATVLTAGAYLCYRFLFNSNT
Description: Inhibition of PTP1B (unknown origin).

For data set [3], the target named is Nuclear factor NF-kappa-B complex (Homo sapiens) (UniProt Q00653+P19838+Q04206). Description: Inhibition of TNFalpha-stimulated NF-kappaB signaling (unknown origin) expressed in HEK293 cells by luciferase reporter gene assay. Format: cell-based.
Sequence of Nuclear factor NF-kappa-B complex (Homo sapiens) (P19838 whole entry, looked up): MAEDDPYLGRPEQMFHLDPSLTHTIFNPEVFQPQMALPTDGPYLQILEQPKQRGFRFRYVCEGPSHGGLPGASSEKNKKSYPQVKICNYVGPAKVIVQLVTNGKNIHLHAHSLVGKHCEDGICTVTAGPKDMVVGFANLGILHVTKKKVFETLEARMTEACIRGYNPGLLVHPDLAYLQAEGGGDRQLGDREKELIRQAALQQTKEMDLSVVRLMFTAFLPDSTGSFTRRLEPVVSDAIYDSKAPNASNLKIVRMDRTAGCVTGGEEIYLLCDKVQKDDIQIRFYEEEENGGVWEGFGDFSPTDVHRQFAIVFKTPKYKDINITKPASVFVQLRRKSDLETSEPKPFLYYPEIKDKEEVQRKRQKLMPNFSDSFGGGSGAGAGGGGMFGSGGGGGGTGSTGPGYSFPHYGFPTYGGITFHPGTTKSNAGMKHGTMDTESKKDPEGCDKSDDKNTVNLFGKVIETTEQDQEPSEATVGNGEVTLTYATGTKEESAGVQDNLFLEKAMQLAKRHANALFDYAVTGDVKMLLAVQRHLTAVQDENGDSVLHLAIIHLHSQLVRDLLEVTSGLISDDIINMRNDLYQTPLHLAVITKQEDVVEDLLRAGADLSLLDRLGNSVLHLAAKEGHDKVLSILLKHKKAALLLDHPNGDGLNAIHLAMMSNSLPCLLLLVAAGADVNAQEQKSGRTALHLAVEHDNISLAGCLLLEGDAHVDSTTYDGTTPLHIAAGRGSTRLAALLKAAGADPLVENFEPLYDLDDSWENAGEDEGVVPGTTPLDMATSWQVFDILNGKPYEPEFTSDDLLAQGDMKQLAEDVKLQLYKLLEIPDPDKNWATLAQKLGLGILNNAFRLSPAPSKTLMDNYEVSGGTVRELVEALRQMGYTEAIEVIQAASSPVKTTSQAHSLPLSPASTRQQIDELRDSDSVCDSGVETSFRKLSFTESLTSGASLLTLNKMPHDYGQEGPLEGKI
Sequence of Nuclear factor NF-kappa-B complex (Homo sapiens) (Q00653 whole entry, looked up): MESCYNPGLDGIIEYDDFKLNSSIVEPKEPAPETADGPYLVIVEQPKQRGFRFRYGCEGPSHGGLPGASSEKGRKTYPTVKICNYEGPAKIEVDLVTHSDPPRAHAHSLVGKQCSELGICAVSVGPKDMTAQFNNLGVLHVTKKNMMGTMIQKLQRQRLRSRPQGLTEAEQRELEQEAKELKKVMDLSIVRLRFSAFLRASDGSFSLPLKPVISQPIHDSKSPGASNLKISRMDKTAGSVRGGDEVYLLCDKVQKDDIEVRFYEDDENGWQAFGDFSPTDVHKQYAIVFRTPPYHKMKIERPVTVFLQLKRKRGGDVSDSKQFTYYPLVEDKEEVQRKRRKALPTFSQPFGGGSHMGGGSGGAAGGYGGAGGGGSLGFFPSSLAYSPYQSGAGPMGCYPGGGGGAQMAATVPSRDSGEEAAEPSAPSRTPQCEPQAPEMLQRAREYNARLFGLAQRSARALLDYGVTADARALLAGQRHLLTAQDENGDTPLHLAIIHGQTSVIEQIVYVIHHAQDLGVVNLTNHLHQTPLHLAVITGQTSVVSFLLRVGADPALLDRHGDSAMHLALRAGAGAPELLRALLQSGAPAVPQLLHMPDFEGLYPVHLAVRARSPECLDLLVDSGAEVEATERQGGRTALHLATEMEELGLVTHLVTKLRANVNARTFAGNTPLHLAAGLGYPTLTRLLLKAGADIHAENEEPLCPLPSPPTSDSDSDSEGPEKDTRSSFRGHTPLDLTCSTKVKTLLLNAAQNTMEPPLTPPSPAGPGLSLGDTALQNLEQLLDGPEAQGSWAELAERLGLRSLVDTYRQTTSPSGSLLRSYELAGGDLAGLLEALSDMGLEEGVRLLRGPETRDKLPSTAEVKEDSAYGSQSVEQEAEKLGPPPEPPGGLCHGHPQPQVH
Sequence of Nuclear factor NF-kappa-B complex (Homo sapiens) (Q04206 whole entry, looked up): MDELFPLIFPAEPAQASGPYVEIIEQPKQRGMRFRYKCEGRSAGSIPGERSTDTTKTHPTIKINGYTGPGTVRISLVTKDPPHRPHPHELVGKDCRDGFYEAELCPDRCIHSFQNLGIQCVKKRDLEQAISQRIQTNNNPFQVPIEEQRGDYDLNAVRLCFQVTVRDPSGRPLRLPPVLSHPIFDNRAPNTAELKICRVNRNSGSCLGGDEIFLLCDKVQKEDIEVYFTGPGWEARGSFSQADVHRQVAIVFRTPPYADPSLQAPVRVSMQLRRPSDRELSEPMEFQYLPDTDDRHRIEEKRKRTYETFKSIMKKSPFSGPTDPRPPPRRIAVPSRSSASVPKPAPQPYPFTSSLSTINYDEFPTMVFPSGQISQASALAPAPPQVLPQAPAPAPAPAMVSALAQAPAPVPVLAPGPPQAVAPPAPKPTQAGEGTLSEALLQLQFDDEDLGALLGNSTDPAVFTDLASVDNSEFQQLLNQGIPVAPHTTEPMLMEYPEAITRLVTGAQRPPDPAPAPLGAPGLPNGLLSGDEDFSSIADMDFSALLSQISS
A short description of data set [4]: Selectivity index, ratio of CC50 for human MT4 cells to EC50 for HIV-1 NL 4-3 infected in MT4 cells. Format: toxicity, cell-based. The settings on record: read-out: Ratio CC50/EC50.
The subject of data set [5] is Human immunodeficiency virus 1. Put plainly: Antiviral activity against HIV-1 NL 4-3 infected in MT4 cells assessed as inhibition of virus-induced cytopathic effect. As to conditions: Human immunodeficiency virus 1, NL 4-3, MT4. Format: functional, organism-based. In a few lines:
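HIV-1 NL4-3-infected MT-4 cultures; run per a prior method with minor changes. The read-out is protection of cells from virus-induced cytopathic effect. EC50 is the concentration giving 50% protection, derived by curve fitting.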

For the compound `C=C[C@@]1(C)C=C2CC[C@@H]3[C@@](C)(C=O)[C@H](OC(C)=O)CC[C@@]3(C)[C@@H]2C[C@@H]1O`, the inhibition entry in data set [1], in data set [2] and in data set [3] was “inactive” throughout.

Take `CC1(C)C(=O)CC[C@]2(C)[C@@H]1CC[C@@]13CC[C@@H](C[C@H]12)C(=O)C3`: the inhibition result in data set [1], in data set [2] and in data set [3] was “inactive” each time.

`CC1=C2[C@H]3O[C@]34CC[C@@H]3C(C)(C)CC[C@H](O)[C@@]3(C)[C@@H]4C[C@H]2OC1=O`: the selectivity ratio in data set [4] is 10.3. For the same compound, in data set [5], the EC50 was determined as 7.4 µM.

Regarding `C=C1C[C@@]23CC[C@@H]4C(C)(C)C(=O)CC[C@@]4(C)[C@@H]2C[C@@H]1C[C@H]3O`, the inhibition entry in data set [1], in data set [2] and in data set [3] was “inactive” in each case.

Consider `C=C1C[C@@]23CC[C@@H]4C(C)(C)C(=O)CC[C@@]4(C)[C@@H]2C[C@@H]1[C@@H](O)[C@H]3O`, for which the inhibition result in data set [1], in data set [2] and in data set [3] was “inactive” throughout.

As to `C[C@@]12CCC(=O)[C@@](C)(CO)[C@H]1CC[C@@]13CC[C@@H](C[C@H]12)[C@](O)(CO)C3`, the inhibition entry in data set [1], in data set [2] and in data set [3] was “inactive” each time.

In the case of `CC(=O)O[C@H]1C2=C(C[C@H]3OC(=O)C(C)=C13)[C@@]1(C)[C@H](CC2)C(C)(C)CC[C@@H]1O`, in data set [4], the selectivity ratio turned out to be 8.6. For the same compound, the EC50 in data set [5] turned out to be 3.58 µM.

On to `C=C[C@@]1(C)C=C2CC[C@@H]3C(C)(C)[C@H](OC(C)=O)CC[C@@]3(C)[C@@H]2C[C@@H]1O`, for which the inhibition result in data set [1], in data set [2] and in data set [3] was “inactive” in each case.

With `C=C[C@@]1(C)C=C2CC[C@H]3[C@@](C)(CC[C@@H](OC(C)=O)[C@]3(C)C(=O)O)[C@@H]2C[C@@H]1O`, the inhibition entry in data set [1], in data set [2] and in data set [3] was “inactive” throughout.

These data come from ChEMBL document CHEMBL3352335, “Eurifoloids A-R, structurally diverse diterpenoids from Euphorbia neriifolia” (J Nat Prod, 2014).
